Assay results: ChEMBL document CHEMBL2029249, “N-Methyl-3-(tetrahydro-2H-pyran-4-yl)-2,3,4,9-tetrahydro-1H-carbazole-6-carboxamides as a novel class of cannabinoid receptors agonists with low CNS penetration” (Bioorg Med Chem Lett, 2012); call rule not given here
In brackets after ≈: the same amount, converted by molar mass.

Legend:
Cytochrome P450 3A4 = Cytochrome P450 3A4 (Homo sapiens, UniProt P08684); assay: Inhibition of CYP3A4 in human liver microsomes; assay type: ADME, Microsome
Cannabinoid receptor 2 = Cannabinoid receptor 2 (Homo sapiens, UniProt P34972); assay: Binding affinity to human CB2 receptor
Cannabinoid receptor 1 [1] = molecular target: T1, Cannabinoid receptor 1 (Homo sapiens, UniProt P21554); assay: Agonist activity at human CB1 receptor expressed in HEK293 cells assessed as [35S]GTPgamma binding relative to WIN55212-2; assay type: functional, cell-based
Procedure, shortened: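 GTPγ35S binding on membranes from HEK293 EBNA cells stably transfected with cloned human CB1; Emax relative to WIN55,212-2 as reference agonist; means of at least three measurements.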

[2] = Intrinsic clearance in rat liver microsomes; assay type: ADME, Microsome; details: read-out: CLH
Procedure, shortened: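 Rat liver microsomes; intrinsic clearance expressed per mg microsomal protein.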

[3] = Volume of distribution at steady state in Sprague-Dawley rat at 2 umol/kg, iv; assay type: ADME, organism-based; details: in vivo, read-out: Vdss
Cytochrome P450 2D6 = Cytochrome P450 2D6 (Homo sapiens, UniProt P10635); assay: Inhibition of CYP2D6 in human liver microsomes; assay type: ADME, Microsome
Cytochrome P450 1A2 = molecular target: T2, Cytochrome P450 1A2 (Homo sapiens, UniProt P05177); assay: Inhibition of CYP1A2 in human liver microsomes; assay type: ADME, Microsome
T2 sequence (P05177 whole entry): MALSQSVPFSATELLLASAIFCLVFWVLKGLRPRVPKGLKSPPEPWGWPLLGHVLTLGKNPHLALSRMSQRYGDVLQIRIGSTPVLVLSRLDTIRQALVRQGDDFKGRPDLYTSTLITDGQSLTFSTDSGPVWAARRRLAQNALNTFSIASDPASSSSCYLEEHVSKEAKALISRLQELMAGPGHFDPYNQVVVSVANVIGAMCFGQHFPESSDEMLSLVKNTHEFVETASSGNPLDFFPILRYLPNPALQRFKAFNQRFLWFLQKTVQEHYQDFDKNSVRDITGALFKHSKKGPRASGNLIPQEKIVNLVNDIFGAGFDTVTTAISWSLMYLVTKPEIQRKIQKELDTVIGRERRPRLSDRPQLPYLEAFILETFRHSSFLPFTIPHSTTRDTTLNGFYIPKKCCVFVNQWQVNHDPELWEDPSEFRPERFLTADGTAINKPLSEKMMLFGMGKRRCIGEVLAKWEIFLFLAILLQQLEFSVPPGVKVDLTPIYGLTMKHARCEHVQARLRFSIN

Cytochrome P450 2C19 = Cytochrome P450 2C19 (Homo sapiens, UniProt P33261); assay: Inhibition of CYP2C19 in human liver microsomes; assay type: ADME, Microsome
Procedure, shortened: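 IC50 determined in human liver microsomes as part of a five-isoform panel (CYP1A2, CYP2C9, CYP2C19, CYP2D6, CYP3A4) to assess drug-interaction potential.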

Plasma [4] = assay: Plasma concentration in rat carrageenan inflammatory pain model at 100 umol/kg, sc; assay type: ADME, cell-free
Procedure, shortened: (§1)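 Rats in carrageenan inflammatory pain model dosed sc at 10, 30 or 100 µmol/kg; total plasma and brain levels by protein precipitation with ACN (brain homogenised first), centrifugation 9000g, 30 min, 4 °C, then reversed-phase LC-electrospray MS/MS against a serial-dilution calibration curve.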

Rattus norvegicus = assay: Analgesic activity in sc dosed rat assessed as reversal of carrageenan-induced heat hyperalgesia; assay type: functional, organism-based
Procedure, shortened: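 Rat carrageenan inflammatory pain model; reversal of heat hyperalgesia after subcutaneous dosing at 10, 30 and 100 µmol/kg.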

[5] = Cmax in Sprague-Dawley rat at 9 umol/kg, po; assay type: ADME, organism-based; set-up: dose 9 umol/kg, route oral; details: in vivo
[6] = Apparent permeability from apical to basal side of human Caco2 cells at 10 uM; details: Caco-2
[7] = Terminal half life in Sprague-Dawley rat at 2 umol/kg, iv; assay type: ADME, organism-based; details: in vivo, read-out: beta t1/2 (converted)
Plasma [8] = assay: Plasma concentration in rat carrageenan inflammatory pain model at 10 umol/kg, sc; assay type: ADME, cell-free; procedure, shortened: as §1
Plasma [9] = assay: Plasma concentration in rat carrageenan inflammatory pain model at 30 umol/kg, sc; assay type: ADME, cell-free; procedure, shortened: as §1
[10] = Intrinsic clearance in human liver microsomes at 1 uM in presence of NADPH; assay type: ADME, Microsome; details: read-out: CLH
[11] = Plasma protein binding in Sprague-Dawley rat; assay type: ADME, cell-free; details: read-out: PPB (converted)
Cannabinoid receptor 1 [12] = molecular target: T1, Cannabinoid receptor 1; assay: Agonist activity at human CB1 receptor expressed in HEK293 cells assessed as [35S]GTPgamma binding; assay type: functional, cell-based
Cytochrome P450 2C9 = Cytochrome P450 2C9 (Homo sapiens, UniProt P11712); assay: Inhibition of CYP2C9 in human liver microsomes; assay type: ADME, Microsome
Brain = assay: Drug uptake in carrageenan inflammatory pain model of rat brain at 10 to 100 umol/kg, sc; assay type: ADME, organism-based; details: in vivo; procedure, shortened: as §1
[13] = Oral bioavailability in Sprague-Dawley rat at 9 umol/kg; assay type: ADME, organism-based; details: in vivo
[14] = Thermodynamic solubility of the compound at pH 7.4; details: buffer
Cannabinoid receptor 1 [15] = molecular target: T1, Cannabinoid receptor 1; assay: Displacement of [3H]CP55940 from human CB1 receptor expressed in HEK293 cells; assay type: cell-based
[16] = Clearance in Sprague-Dawley rat at 2 umol/kg, iv; assay type: ADME, organism-based; details: in vivo
[17] = Tmax in Sprague-Dawley rat at 9 umol/kg, po; assay type: ADME, organism-based; details: in vivo
[18] = Ratio of drug level in brain to plasma in rat by microdialysis assay
[19] = molecular target: Voltage-gated inwardly rectifying potassium channel KCNH2 (Homo sapiens, UniProt Q12809)
Chain of Voltage-gated inwardly rectifying potassium channel KCNH2 (Q12809 whole entry): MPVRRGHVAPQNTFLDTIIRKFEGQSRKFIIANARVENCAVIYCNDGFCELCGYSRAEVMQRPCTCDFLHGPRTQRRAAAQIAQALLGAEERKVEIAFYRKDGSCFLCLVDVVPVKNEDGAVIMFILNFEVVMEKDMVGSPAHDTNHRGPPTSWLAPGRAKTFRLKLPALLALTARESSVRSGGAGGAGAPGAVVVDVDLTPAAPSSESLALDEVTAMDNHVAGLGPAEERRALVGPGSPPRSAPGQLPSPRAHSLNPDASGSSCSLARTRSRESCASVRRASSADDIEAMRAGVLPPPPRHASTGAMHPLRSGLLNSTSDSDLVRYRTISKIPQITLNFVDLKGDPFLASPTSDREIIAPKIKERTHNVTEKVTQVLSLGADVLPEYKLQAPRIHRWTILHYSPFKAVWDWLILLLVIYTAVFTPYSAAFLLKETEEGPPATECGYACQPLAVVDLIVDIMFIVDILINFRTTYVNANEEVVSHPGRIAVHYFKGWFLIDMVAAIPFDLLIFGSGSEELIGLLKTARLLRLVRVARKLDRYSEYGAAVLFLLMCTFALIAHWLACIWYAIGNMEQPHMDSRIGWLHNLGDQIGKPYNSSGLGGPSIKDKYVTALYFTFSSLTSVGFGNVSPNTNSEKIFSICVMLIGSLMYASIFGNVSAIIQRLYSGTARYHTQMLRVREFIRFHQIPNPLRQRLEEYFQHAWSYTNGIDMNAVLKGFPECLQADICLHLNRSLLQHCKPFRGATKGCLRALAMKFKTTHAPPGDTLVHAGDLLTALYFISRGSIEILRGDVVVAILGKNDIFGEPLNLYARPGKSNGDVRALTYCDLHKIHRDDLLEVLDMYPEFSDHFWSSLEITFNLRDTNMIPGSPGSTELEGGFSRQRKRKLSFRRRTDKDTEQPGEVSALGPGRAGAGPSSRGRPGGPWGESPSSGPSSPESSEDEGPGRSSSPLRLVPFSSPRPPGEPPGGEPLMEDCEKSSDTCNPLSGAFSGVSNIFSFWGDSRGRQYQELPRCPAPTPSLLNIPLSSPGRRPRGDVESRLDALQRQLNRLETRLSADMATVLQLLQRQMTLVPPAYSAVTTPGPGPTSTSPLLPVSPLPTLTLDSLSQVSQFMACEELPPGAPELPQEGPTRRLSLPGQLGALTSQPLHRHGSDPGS

T1 sequence (P21554 whole entry): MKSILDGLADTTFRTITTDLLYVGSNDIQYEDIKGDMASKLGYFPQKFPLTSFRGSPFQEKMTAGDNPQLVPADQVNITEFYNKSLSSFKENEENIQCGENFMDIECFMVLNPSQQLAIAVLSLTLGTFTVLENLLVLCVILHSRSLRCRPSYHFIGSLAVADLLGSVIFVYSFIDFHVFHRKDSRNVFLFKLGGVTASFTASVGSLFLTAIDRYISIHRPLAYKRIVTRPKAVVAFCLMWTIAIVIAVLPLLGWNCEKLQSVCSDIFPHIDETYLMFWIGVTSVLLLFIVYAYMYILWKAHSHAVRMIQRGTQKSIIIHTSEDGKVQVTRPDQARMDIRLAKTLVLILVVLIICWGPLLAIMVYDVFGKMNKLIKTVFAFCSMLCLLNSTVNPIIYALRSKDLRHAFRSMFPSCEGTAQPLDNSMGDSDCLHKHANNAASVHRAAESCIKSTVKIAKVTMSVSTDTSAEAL
Chain of Cannabinoid receptor 2 (P34972 whole entry): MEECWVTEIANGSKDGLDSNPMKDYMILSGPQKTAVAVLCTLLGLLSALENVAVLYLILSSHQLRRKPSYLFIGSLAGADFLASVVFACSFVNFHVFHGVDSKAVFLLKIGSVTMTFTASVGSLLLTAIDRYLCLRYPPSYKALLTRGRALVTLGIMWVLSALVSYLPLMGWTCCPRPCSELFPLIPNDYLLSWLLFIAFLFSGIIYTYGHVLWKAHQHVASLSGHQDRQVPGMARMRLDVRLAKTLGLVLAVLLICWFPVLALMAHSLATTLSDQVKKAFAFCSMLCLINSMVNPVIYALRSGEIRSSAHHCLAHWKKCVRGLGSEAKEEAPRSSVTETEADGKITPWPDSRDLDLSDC
Chain of Cytochrome P450 2C9 (P11712 whole entry): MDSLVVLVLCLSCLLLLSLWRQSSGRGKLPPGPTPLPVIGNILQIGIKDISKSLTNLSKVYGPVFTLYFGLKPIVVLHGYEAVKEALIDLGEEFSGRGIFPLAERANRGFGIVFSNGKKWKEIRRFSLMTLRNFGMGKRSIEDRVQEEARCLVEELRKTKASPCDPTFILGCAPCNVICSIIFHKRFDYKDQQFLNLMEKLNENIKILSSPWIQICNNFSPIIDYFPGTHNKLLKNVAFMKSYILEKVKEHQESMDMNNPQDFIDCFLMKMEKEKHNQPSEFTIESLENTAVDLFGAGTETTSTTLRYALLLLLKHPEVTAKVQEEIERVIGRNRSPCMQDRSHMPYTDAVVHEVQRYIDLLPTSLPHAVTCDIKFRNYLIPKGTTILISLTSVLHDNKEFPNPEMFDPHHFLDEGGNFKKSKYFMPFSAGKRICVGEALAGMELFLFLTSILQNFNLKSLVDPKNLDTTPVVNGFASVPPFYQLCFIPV
Chain of Cytochrome P450 2D6 (P10635 whole entry): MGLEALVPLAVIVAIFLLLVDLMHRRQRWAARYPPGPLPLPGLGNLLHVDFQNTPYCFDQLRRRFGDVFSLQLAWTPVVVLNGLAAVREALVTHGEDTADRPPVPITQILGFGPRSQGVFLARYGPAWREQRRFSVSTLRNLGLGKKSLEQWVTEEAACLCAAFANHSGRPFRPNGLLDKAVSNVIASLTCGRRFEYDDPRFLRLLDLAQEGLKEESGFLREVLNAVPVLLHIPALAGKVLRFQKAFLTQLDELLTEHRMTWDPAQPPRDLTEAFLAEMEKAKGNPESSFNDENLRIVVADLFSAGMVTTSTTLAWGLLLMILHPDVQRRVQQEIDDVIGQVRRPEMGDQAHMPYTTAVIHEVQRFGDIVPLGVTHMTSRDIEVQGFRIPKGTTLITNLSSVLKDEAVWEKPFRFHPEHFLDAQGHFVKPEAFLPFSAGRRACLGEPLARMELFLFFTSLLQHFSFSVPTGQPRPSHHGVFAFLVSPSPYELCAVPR
Chain of Cytochrome P450 2C19 (P33261 whole entry, canonical isoform): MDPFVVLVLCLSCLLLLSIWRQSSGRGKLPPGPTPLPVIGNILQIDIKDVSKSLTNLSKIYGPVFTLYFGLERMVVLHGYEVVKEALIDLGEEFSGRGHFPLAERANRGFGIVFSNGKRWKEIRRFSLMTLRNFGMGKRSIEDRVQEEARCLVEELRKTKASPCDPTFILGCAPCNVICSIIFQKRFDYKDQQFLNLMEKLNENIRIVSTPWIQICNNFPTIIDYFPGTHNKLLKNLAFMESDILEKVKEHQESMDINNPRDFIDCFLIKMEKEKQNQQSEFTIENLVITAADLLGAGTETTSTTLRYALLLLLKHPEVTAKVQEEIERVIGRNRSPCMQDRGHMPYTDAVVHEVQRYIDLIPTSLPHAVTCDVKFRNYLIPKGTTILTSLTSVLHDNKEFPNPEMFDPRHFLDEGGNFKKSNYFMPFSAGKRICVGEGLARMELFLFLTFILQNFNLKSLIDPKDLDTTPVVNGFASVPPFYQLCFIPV
Chain of Cytochrome P450 3A4 (P08684 whole entry): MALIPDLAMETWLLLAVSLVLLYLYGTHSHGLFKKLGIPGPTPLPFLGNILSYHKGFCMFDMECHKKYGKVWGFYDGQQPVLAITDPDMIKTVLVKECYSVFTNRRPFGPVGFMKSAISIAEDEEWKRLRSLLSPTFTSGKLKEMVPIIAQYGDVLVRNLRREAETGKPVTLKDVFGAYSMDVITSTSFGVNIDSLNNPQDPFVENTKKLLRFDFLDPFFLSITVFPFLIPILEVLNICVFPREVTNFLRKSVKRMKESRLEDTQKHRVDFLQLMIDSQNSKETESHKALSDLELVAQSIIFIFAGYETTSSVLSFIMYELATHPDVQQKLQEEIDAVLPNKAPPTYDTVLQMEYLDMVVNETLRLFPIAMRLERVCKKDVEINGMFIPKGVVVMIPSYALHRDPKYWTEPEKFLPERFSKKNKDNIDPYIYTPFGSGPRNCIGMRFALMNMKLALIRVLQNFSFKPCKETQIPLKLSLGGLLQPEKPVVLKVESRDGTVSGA

SMILES | Emax (Cannabinoid receptor 1 [1]) | Papp A→B at 10 µM [6] | microsomal CLint at 1 µM [10] | EC50 (Cannabinoid receptor 1 [12]) | solubility thermodynamic [14] | Kp [18] | other results
CNC(=O)CCCN(C)C(=O)c1ccc2c(c1)c1c(n2C)CC[C@@H](C2CCOCC2)C1 | 116% | 12 ×10⁻⁶ cm/s | 26 µL/min/mg | 51.4 nM | 1120 µM (≈ 478 µg/mL) | 0.02 | INH (Cytochrome P450 3A4): > 20 µM; Ki (Cannabinoid receptor 2): 15.5 nM; microsomal CLint [2]: 61 µL/min/mg; Vd [3]: 0.3 L/kg; INH (Cytochrome P450 2D6): > 20 µM; INH (Cytochrome P450 1A2): > 20 µM; INH (Cytochrome P450 2C19): > 20 µM; concentration (Plasma [4]): 50.7 µM; Activity (Rattus norvegicus): Dose-dependent effect; Cmax [5]: 6.3 µM; half-life [7]: 2.4 h; concentration (Plasma [8]): 6.9 µM; concentration (Plasma [9]): 9.1 µM; fraction unbound [11]: 0.021; IC50 (Cytochrome P450 2C9): 7000 nM; Drug uptake (Brain): Not Active; bioavailability [13]: 100%; Ki (Cannabinoid receptor 1 [15]): 29.3 nM; clearance [16]: 2.8 mL/min/kg; Tmax [17]: 2.2 h
Cc1c(C(=O)c2cccc3ccccc23)c2cccc3c2n1[C@H](CN1CCOCC1)CO3 [WIN-552122] |  |  |  |  | 2 µM (≈ 0.853 µg/mL) | 2.3 | 
CN(CC(=O)NC1CC1)C(=O)c1ccc2c(c1)c1c(n2C)CCC(C2CCOCC2)C1 (racemic) | 121% |  | 37 µL/min/mg |  | 108 µM (≈ 45.7 µg/mL) |  | Ki (Cannabinoid receptor 2): 26.3 nM
CNC(=O)CC[C@@H](CO)N(C)C(=O)c1ccc2c(c1)c1c(n2C)CC[C@@H](C2CCOCC2)C1 | 124% | 0.15 ×10⁻⁶ cm/s | 15 µL/min/mg |  | > 3000 µM | < 0.02 | IC50 [19]: > 33000 nM
CCNC(=O)CC[C@@H](CO)N(C)C(=O)c1ccc2c(c1)c1c(n2C)CC[C@@H](C2CCOCC2)C1 | 126% |  | 21 µL/min/mg |  |  | 0.011 | 
CCN(CC(=O)NC1CC1)C(=O)c1ccc2c(c1)c1c(n2C)CCC(C2CCOCC2)C1 (racemic) | 106% |  | 53 µL/min/mg |  | 36 µM (≈ 15.8 µg/mL) |  | 
CCS(=O)(=O)n1c2c(c3cc(C(=O)N4CCC(C)CC4)ccc31)CN(C1CCOCC1)CC2 | 120% | 13 ×10⁻⁶ cm/s |  |  | > 1030 µM | 0.07 | 
CN(CCCC(=O)NC1CC1)C(=O)c1ccc2c(c1)c1c(n2C)CCC(C2CCOCC2)C1 (stereo not drawn) | 113% |  | 73 µL/min/mg |  | 444 µM (≈ 201 µg/mL) |  | 
CCN(CC(=O)NC1CC1)C(=O)c1ccc2c(c1)c1c(n2C)CC[C@@H](C2CCOCC2)C1 | 106% | 23 ×10⁻⁶ cm/s | 36 µL/min/mg | 1.9 nM | 30 µM (≈ 13.1 µg/mL) | 0.09 | Ki (Cannabinoid receptor 1 [15]): 4.2 nM
CCN(CCCC(=O)NC1CC1)C(=O)c1ccc2c(c1)c1c(n2C)CCC(C2CCOCC2)C1 (stereo not drawn) | 114% |  | 143 µL/min/mg | 2.9 nM | 224 µM (≈ 104 µg/mL) |  | 
CCCCCOc1ccc(C(=O)c2cccc3ccccc23)c2ccccc12 | 112% |  |  |  |  | 0.29 | 
CCN(CC(=O)NC1CC1)C(=O)c1ccc2c(c1)c1c(n2C)CC[C@H](C2CCOCC2)C1 | 106% |  |  | 24.2 nM | 49 µM (≈ 21.4 µg/mL) |  | Ki (Cannabinoid receptor 1 [15]): 17.3 nM
CN(CCCC(=O)NCCF)C(=O)c1ccc2c(c1)c1c(n2C)CC[C@@H](C2CCOCC2)C1 | 108% |  | 50 µL/min/mg | 12.9 nM | 470 µM (≈ 215 µg/mL) | 0.02 | 
